Calls of active or inactive are those of the source. The rule behind the calls is not given here.
Columns and labels:
T47D [1] = experiment: Induction of apoptosis in human T47D cells assessed as rate of apoptotic cell death at 5 umol/L by annexin V/PI staining based flow cytometry relative to control; type: functional; settings: dose 5 µmol/L; at 5 µM
T47D [2] = experiment: Disruption of microtubule dynamics in human T47D cells assessed as formation of multipolar spindles at 5 umol/L incubated upto 72 hrs by immunofluorescence staining based analysis; type: functional, cell-based; settings: dose 5.0 µmol/L
In short: (§1)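 T-47D cells (1 × 10^6/dish) in RPMI-1640 with 5% FBS were treated with or without 5 µmol/L for 24, 48 and 72 h. Cells were fixed in cold acetone and stained with mouse anti-α-tubulin or anti-γ-tubulin, then an FITC anti-mouse IgG secondary, plus DAPI. Fluorescence microscopy, 200× magnification.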

MCF7 [3] = experiment: Induction of apoptosis in human MCF7 cells assessed as necrotic cells at 5 umol/L incubated for 3 days by Annexin V/PI staining based flow cytometry (reference value: 0.4 %); type: functional; settings: dose 5 µmol/L; time 3 day; at 5 µM
T47D [4] = experiment: Induction of apoptosis in human T47D cells assessed as cell death at 5 uM; type: functional, cell-based; settings: TDE = time-dependent effect
T47D [5] = experiment: Induction of polyploidy in human T47D cells at 1 umol/L incubated for 72 hrs by microscopic analysis relative to control; type: functional; settings: dose 1 µmol/L, at 1 µM
In short: (§2)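 Cells stained with Hema-3 and photographed under a light microscope with CCD camera. Polyploid cells scored as percent of the population.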

T47D [6] = experiment: Induction of polyploidy in human T47D cells at 10 umol/L incubated for 72 hrs by microscopic analysis relative to control; type: functional; settings: dose 10 µmol/L, at 10 µM; in short: as §2
T47D [7] = experiment: Induction of polyploidy in human T47D cell at 5 umol/L by microscopic analysis; type: functional, cell-based; settings: dose 5.0 µmol/L, time 72.0 hrs, TDE = time-dependent effect
ZR-75-1 [8] = experiment: Induction of polyploidy in human ZR-75-1 cells at 5 umol/L by microscopic analysis; type: functional, cell-based; settings: dose 5.0 µmol/L, time 72.0 hrs, TDE = time-dependent effect
MCF7 [9] = experiment: Induction of polyploidy in human MCF7 cells at 5 umol/L by microscopic analysis; type: functional, cell-based; settings: dose 5.0 µmol/L, time 72.0 hrs, TDE = time-dependent effect
T47D [10] = experiment: Induction of polyploidy in human T47D cells at 5 uM incubated for 72 hrs by microscopic analysis; type: functional, cell-based; in short: as §2
MCF7 [11] = experiment: Induction of polyploidy in human MCF7 cells at 5 uM incubated for 72 hrs by microscopic analysis; type: functional, cell-based; in short: as §2
T47D [12] = experiment: Induction of polyploidy in human T47D cells with RON-/- at 5 umol/L incubated for 72 hrs by microscopic analysis; type: functional, cell-based; settings: dose 5.0 µmol/L
In short: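 Cells (2 106 per 60-mm dish) transiently transfected for 48 hours with 1 nmol/L scrambled or RON-specific siRNA, with knockdown confirmed by anti-RON Western blot. […] Polyploidy monitored and photographed by microscopy, with untransfected and scrambled-siRNA cells as comparators.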

T47D [13] = experiment: Induction of polyploidy in human T47D cells with RON-/- at 5 umol/L incubated for 72 hrs followed by media replacement without compound measured upto 10 days by microscopic analysis; type: functional, cell-based; settings: dose 5.0 µmol/L
ZR-75-1 [14] = experiment: Inhibition of cell proliferation of human ZR-75-1 cells with RON-/- at 5 umol/L incubated for 72 hrs followed by media replacement without compound measured upto 10 days by microscopic analysis; type: functional, cell-based; settings: dose 5.0 µmol/L
MCF7 [15] = experiment: Induction of polyploidy in human MCF7 cells assessed as cells with 2N chromosome contents at 5 uM incubated for 24 hrs by PI staining based flow cytometry (reference value: 52); type: functional
MCF7 [16] = experiment: Induction of polyploidy in human MCF7 cells assessed as cells with 2N chromosome contents at 5 uM incubated for 48 hrs by PI staining based flow cytometry (reference value: 52); type: functional
MCF7 [17] = experiment: Induction of polyploidy in human MCF7 cells assessed as cells with 8N chromosome contents at 5 uM incubated for 48 hrs by PI staining based flow cytometry (reference value: 0); type: functional
MCF7 [18] = experiment: Induction of polyploidy in human MCF7 cells assessed as cells with 16N chromosome contents at 5 uM incubated for 48 hrs by PI staining based flow cytometry (reference value: 0); type: functional
MCF7 [19] = experiment: Induction of polyploidy in human MCF7 cells assessed as cells with 2N chromosome contents at 5 uM incubated for 72 hrs by PI staining based flow cytometry (reference value: 52); type: functional
MCF7 [20] = experiment: Induction of polyploidy in human MCF7 cells assessed as cells with 8N chromosome contents at 5 uM incubated for 72 hrs by PI staining based flow cytometry (reference value: 0); type: functional
T47D [21] = experiment: Induction of polyploidy in human T47D cells assessed as cells with 8N chromosome contents at 5 uM incubated for 24 hrs by PI staining based flow cytometry (reference value: 0); type: functional
T47D [22] = experiment: Induction of polyploidy in human T47D cells assessed as cells with 16N chromosome contents at 5 uM incubated for 24 hrs by PI staining based flow cytometry (reference value: 0); type: functional
T47D [23] = experiment: Induction of polyploidy in human T47D cells assessed as cells with 16N chromosome contents at 5 uM incubated for 48 hrs by PI staining based flow cytometry (reference value: 0); type: functional
ZR-75-1 [24] = experiment: Induction of polyploidy in human ZR-75-1 cells assessed as cells with 16N chromosome contents at 5 uM incubated for 24 hrs by PI staining based flow cytometry (reference value: 0); type: functional
ZR-75-1 [25] = experiment: Induction of polyploidy in human ZR-75-1 cells assessed as cells with 4N chromosome contents at 5 uM incubated for 48 hrs by PI staining based flow cytometry (reference value: 35); type: functional
ZR-75-1 [26] = experiment: Induction of polyploidy in human ZR-75-1 cells assessed as cells with 16N chromosome contents at 5 uM incubated for 48 hrs by PI staining based flow cytometry (reference value: 0); type: functional
ZR-75-1 [27] = experiment: Induction of polyploidy in human ZR-75-1 cells assessed as cells with 4N chromosome contents at 5 uM incubated for 72 hrs by PI staining based flow cytometry (reference value: 35); type: functional
T47D [28] = experiment: Disruption of microtubule dynamics in human T47D cells assessed as absence of functional bipolar spindle assembly at 5 umol/L incubated for 24 hrs by immunofluorescence staining based analysis; type: cell-based; settings: dose 5.0 µmol/L; in short: as §1
T47D [29] = experiment: Disruption of microtubule dynamics in human T47D cells assessed as lack of chromosomal segregation at 5 umol/L incubated for 24 hrs by immunofluorescence staining based analysis; type: functional, cell-based; settings: dose 5.0 µmol/L; in short: as §1
T47D [30] = experiment: Downregulation of histone H3 expression in human T47D cells at 5 umol/L incubated upto 72 hrs by Western blot analysis; type: functional, cell-based; settings: dose 5.0 µmol/L
In short: (§3)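 Cells were treated with 5 µmol/L for 0, 24, 48 and 72 h. Lysates were immunoblotted for AURK-B, phospho-Ser10 histone H3 and total histone H3, with β-actin reprobe as the loading control. Detection by enhanced chemiluminescence.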

ZR-75-1 [31] = experiment: Downregulation of histone H3 expression in human ZR-75-1 cells at 5 umol/L incubated upto 72 hrs by Western blot analysis; type: functional, cell-based; settings: dose 5.0 µmol/L; in short: as §3
MCF7 [32] = experiment: Downregulation of histone H3 expression in human MCF7 cells at 5 umol/L incubated upto 72 hrs by Western blot analysis; type: functional, cell-based; settings: dose 5.0 µmol/L; in short: as §3
[33] = Effect on cisplatin resistance in human ZR-75-1 cells with compound-induced polyploidy assessed as change in cisplatin-induced cytotoxicity by measuring increase in cisplatin IC50 at 5 umol/L preincubated for 72 hrs followed by compound washout and subsequent cisplatin treatment for 72 hrs by MTS assay; type: functional, cell-based
T-47D (Homo sapiens) = experiment: Disruption of microtubule dynamics in human T-47D cells at 5 umol/L incubated upto 72 hrs by immunofluorescence staining based analysis; settings: dose 5.0 µmol/L

## CCOc1ccn(-c2ccc(F)cc2)c(=O)c1C(=O)Nc1ccc(Oc2ccnc(N)c2Cl)c(F)c1 [BMS-777607]
T47D [1]
  Activity: 10.3%
T47D [2]
  Activity: Active
MCF7 [3]
  Activity: 0.5%
T47D [4]
  Activity: Tde
T47D [5]
  Activity: 14%
T47D [6]
  Activity: 86%
T47D [7]
  Activity: Tde
ZR-75-1 [8]
  Activity: Tde
MCF7 [9]
  Activity: Tde
T47D [10]
  Activity: Active
MCF7 [11]
  Activity: Active
T47D [12]
  Activity: Active
T47D [13]
  Activity: Active
ZR-75-1 [14]
  inhibition: inactive
MCF7 [15]
  Activity: 15.5
MCF7 [16]
  Activity: 12
MCF7 [17]
  Activity: 25.5
MCF7 [18]
  Activity: 0
MCF7 [19]
  Activity: 12
MCF7 [20]
  Activity: 29
T47D [21]
  Activity: 26
T47D [22]
  Activity: 10
T47D [23]
  Activity: 18.5
ZR-75-1 [24]
  Activity: 5
ZR-75-1 [25]
  Activity: 12
ZR-75-1 [26]
  Activity: 32
ZR-75-1 [27]
  Activity: 12
T47D [28]
  Activity: Active
T47D [29]
  Activity: Active
T47D [30]
  Activity: inactive
ZR-75-1 [31]
  Activity: inactive
MCF7 [32]
  Activity: inactive
[33]
  IC50: 3.4 nM
T-47D (Homo sapiens)
  Activity: Active

From ChEMBL document CHEMBL5653613 (Mol Cancer Ther, 2013)
